Assay results published in ChEMBL document CHEMBL1148781, “Phenylimidazole derivatives of 4-pyridone as dual inhibitors of bacterial enoyl-acyl carrier protein reductases FabI and FabK” (J Med Chem, 2007).
Values after ≈ are worked out from the molar mass of the structure shown.

test system: not listed separately; test: Inhibition of Escherichia coli FabI
How it was run: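 His-tagged E. coli FabI (gene from E. coli DH5α, expressed in E. coli TOP10 with arabinose induction, Ni-NTA purified) at 50 µg/mL in 100 mM sodium phosphate pH 7.4 with 0.25 mM crotonoyl-CoA and 0.4 mM NADH. Reaction started by enzyme addition; NADH consumption followed at 340 nm for 10 min at room temperature; IC50 = concentration halving activity.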

| Compound | IC50 |
| --- | --- |
| Cc1c(Cc2c(Cl)cccc2Cl)c(=O)ccn1Cc1ccc(-c2c[nH]c(CNC(=O)Nc3ncc(Br)s3)n2)cc1 | 0.82 µM |
| O=C(NCc1ncc(-c2ccccc2)[nH]1)Nc1ncc(Sc2ccccn2)s1 | > 32 µM |
| Cc1c(Cc2c(Cl)cccc2Cl)c(=O)ccn1C/C=C/c1ccc(-c2c[nH]c(CNC(=O)Nc3ncc(Br)s3)n2)cc1 | 0.29 µM |
| Cc1c(Cc2c(Cl)cccc2Cl)c(=O)ccn1CCc1ccc(-c2c[nH]c(CNC(=O)Nc3ncc(Sc4ccccn4)s3)n2)cc1 | 0.56 µM |
| Cc1c(Cc2c(Cl)cccc2Cl)c(=O)ccn1CCc1ccc(-c2c[nH]c(CNC(=O)Nc3ncc(S(C)(=O)=O)s3)n2)cc1 | 0.31 µM |
| Cc1c(Cc2c(Cl)cccc2Cl)c(=O)ccn1/C=C/c1ccc(-c2c[nH]c(CNC(=O)Nc3ncc(Br)s3)n2)cc1 | > 32 µM |
| Cc1c(Cc2c(Cl)cccc2Cl)c(=O)ccn1CCc1ccc(-c2c[nH]c(CNC(=O)Nc3ncc[nH]3)n2)cc1 | 0.93 µM |
| Cn1cc(CNC(=O)/C=C/c2cnc3c(c2)CCC(=O)N3)c2ccccc21 | 0.2 µM |
| O=C(NCc1ncc(-c2cccc(Br)c2)[nH]1)Nc1ncc(Sc2ccccn2)s1 | > 32 µM |
| Cc1c(Cc2c(Cl)cccc2Cl)c(=O)ccn1CCCc1ccc(-c2c[nH]c(CNC(=O)Nc3ncc(Br)s3)n2)cc1 | 0.34 µM |
| O=C(NCc1ncc(-c2ccc(Br)cc2)[nH]1)Nc1ncc(Sc2ccccn2)s1 | > 32 µM |
| Cc1c(Cc2c(Cl)cccc2Cl)c(=O)ccn1CCc1ccc(-c2c[nH]c(CNC(=O)Nc3ncc(Br)s3)n2)cc1 | 0.57 µM |
| O=C([O-])COc1ccc(-c2cnc(CNC(=O)Nc3ncc(Sc4ccccn4)s3)[nH]2)cc1.[Na+] | > 32 µM |
| CS(=O)(=O)c1ccc2nc(NC(=O)NCc3nc(-c4ccccc4)c[nH]3)sc2c1 | > 32 µM |
| Oc1cc(Cl)ccc1Oc1ccc(Cl)cc1Cl [TRICLOSAN] | 0.9 µM |
| Cc1c(Cc2c(Cl)cccc2Cl)c(=O)ccn1CCc1ccc(-c2c[nH]c(CNC(=O)Nc3nc4ccc(S(C)(=O)=O)cc4s3)n2)cc1 | 0.38 µM |

target: T1, Enoyl-(Acyl-carrier-protein) reductase (Streptococcus pneumoniae, UniProt Q9FBC5); test: Inhibition of Streptococcus pneumoniae FabK
T1 sequence (Q9FBC5 whole entry): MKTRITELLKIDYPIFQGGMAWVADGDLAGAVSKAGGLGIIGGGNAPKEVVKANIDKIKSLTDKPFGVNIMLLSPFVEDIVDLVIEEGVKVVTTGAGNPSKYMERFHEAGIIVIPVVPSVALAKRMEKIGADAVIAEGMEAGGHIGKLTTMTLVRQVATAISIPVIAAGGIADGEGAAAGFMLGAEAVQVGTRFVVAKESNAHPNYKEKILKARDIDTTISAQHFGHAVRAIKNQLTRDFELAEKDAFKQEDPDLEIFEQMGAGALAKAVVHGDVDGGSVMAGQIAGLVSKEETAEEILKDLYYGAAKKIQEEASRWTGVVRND
How it was run: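 C-terminal His-tagged FabK from S. pneumoniae R6, expressed in E. coli BL21(DE3) with 1 mM IPTG, Ni-NTA purified, used at 2 µg/mL. Buffer 100 mM MES pH 7.0, 100 mM NH4Cl, 0.2 mM crotonoyl-CoA, 0.4 mM NADH; enzyme-initiated. Absorbance at 340 nm read for 10 min at room temperature; IC50 = concentration giving 50% activity reduction.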

| Compound | IC50 |
| --- | --- |
| Cc1c(Cc2c(Cl)cccc2Cl)c(=O)ccn1Cc1ccc(-c2c[nH]c(CNC(=O)Nc3ncc(Br)s3)n2)cc1 | 11 µM |
| O=C(NCc1ncc(-c2ccccc2)[nH]1)Nc1ncc(Sc2ccccn2)s1 | 0.042 µM |
| Cc1c(Cc2c(Cl)cccc2Cl)c(=O)ccn1C/C=C/c1ccc(-c2c[nH]c(CNC(=O)Nc3ncc(Br)s3)n2)cc1 | 9 µM |
| Cc1c(Cc2c(Cl)cccc2Cl)c(=O)ccn1CCc1ccc(-c2c[nH]c(CNC(=O)Nc3ncc(Sc4ccccn4)s3)n2)cc1 | 0.016 µM |
| Cc1c(Cc2c(Cl)cccc2Cl)c(=O)ccn1CCc1ccc(-c2c[nH]c(CNC(=O)Nc3ncc(S(C)(=O)=O)s3)n2)cc1 | 0.0094 µM |
| Cc1c(Cc2c(Cl)cccc2Cl)c(=O)ccn1/C=C/c1ccc(-c2c[nH]c(CNC(=O)Nc3ncc(Br)s3)n2)cc1 | > 30 µM |
| Cc1c(Cc2c(Cl)cccc2Cl)c(=O)ccn1CCc1ccc(-c2c[nH]c(CNC(=O)Nc3ncc[nH]3)n2)cc1 | > 32 µM |
| Cn1cc(CNC(=O)/C=C/c2cnc3c(c2)CCC(=O)N3)c2ccccc21 | > 32 µM |
| O=C(NCc1ncc(-c2cccc(Br)c2)[nH]1)Nc1ncc(Sc2ccccn2)s1 | 0.0053 µM |
| Cc1c(Cc2c(Cl)cccc2Cl)c(=O)ccn1CCCc1ccc(-c2c[nH]c(CNC(=O)Nc3ncc(Br)s3)n2)cc1 | 6.6 µM |
| O=C(NCc1ncc(-c2ccc(Br)cc2)[nH]1)Nc1ncc(Sc2ccccn2)s1 | 0.0024 µM |
| Cc1c(Cc2c(Cl)cccc2Cl)c(=O)ccn1CCc1ccc(-c2c[nH]c(CNC(=O)Nc3ncc(Br)s3)n2)cc1 | 0.029 µM |
| O=C([O-])COc1ccc(-c2cnc(CNC(=O)Nc3ncc(Sc4ccccn4)s3)[nH]2)cc1.[Na+] | 0.034 µM |
| Oc1cc(Cl)ccc1Oc1ccc(Cl)cc1Cl [TRICLOSAN] | > 32 µM |
| Cc1c(Cc2c(Cl)cccc2Cl)c(=O)ccn1CCc1ccc(-c2c[nH]c(CNC(=O)Nc3nc4ccc(S(C)(=O)=O)cc4s3)n2)cc1 | 0.0045 µM |

test system: Streptococcus pneumoniae; test: Antibacterial activity against Streptococcus pneumoniae KU197; type: functional
How it was run: (§1)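 Broth microdilution per NCCLS M7-A6; MIC taken as lowest concentration preventing visible growth. Strains: S. aureus ATCC29213 and S. pneumoniae KU197 (PRSP).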

| Compound | MIC |
| --- | --- |
| Cc1c(Cc2c(Cl)cccc2Cl)c(=O)ccn1Cc1ccc(-c2c[nH]c(CNC(=O)Nc3ncc(Br)s3)n2)cc1 | > 32 µg/mL |
| O=C(NCc1ncc(-c2ccccc2)[nH]1)Nc1ncc(Sc2ccccn2)s1 | 2 µg/mL (≈ 4.9 µM) |
| Cc1c(Cc2c(Cl)cccc2Cl)c(=O)ccn1C/C=C/c1ccc(-c2c[nH]c(CNC(=O)Nc3ncc(Br)s3)n2)cc1 | > 32 µg/mL |
| Cc1c(Cc2c(Cl)cccc2Cl)c(=O)ccn1CCc1ccc(-c2c[nH]c(CNC(=O)Nc3ncc(Sc4ccccn4)s3)n2)cc1 | 2 µg/mL (≈ 2.85 µM) |
| Cc1c(Cc2c(Cl)cccc2Cl)c(=O)ccn1CCc1ccc(-c2c[nH]c(CNC(=O)Nc3ncc(S(C)(=O)=O)s3)n2)cc1 | 1 µg/mL (≈ 1.49 µM) |
| Cc1c(Cc2c(Cl)cccc2Cl)c(=O)ccn1CCc1ccc(-c2c[nH]c(CNC(=O)Nc3ncc[nH]3)n2)cc1 | > 32 µg/mL |
| Cn1cc(CNC(=O)/C=C/c2cnc3c(c2)CCC(=O)N3)c2ccccc21 | > 32 µg/mL |
| O=C(NCc1ncc(-c2cccc(Br)c2)[nH]1)Nc1ncc(Sc2ccccn2)s1 | 16 µg/mL (≈ 32.8 µM) |
| Cc1c(Cc2c(Cl)cccc2Cl)c(=O)ccn1CCCc1ccc(-c2c[nH]c(CNC(=O)Nc3ncc(Br)s3)n2)cc1 | > 32 µg/mL |
| O=C(NCc1ncc(-c2ccc(Br)cc2)[nH]1)Nc1ncc(Sc2ccccn2)s1 | 0.25 µg/mL (≈ 0.513 µM) |
| Cc1c(Cc2c(Cl)cccc2Cl)c(=O)ccn1CCc1ccc(-c2c[nH]c(CNC(=O)Nc3ncc(Br)s3)n2)cc1 | 8 µg/mL (≈ 11.9 µM) |
| O=C([O-])COc1ccc(-c2cnc(CNC(=O)Nc3ncc(Sc4ccccn4)s3)[nH]2)cc1.[Na+] | > 32 µg/mL |
| Cc1c(Cc2c(Cl)cccc2Cl)c(=O)ccn1CCc1ccc(-c2c[nH]c(CNC(=O)Nc3nc4ccc(S(C)(=O)=O)cc4s3)n2)cc1 | 0.5 µg/mL (≈ 0.693 µM) |

test system: Staphylococcus aureus; test: Antibacterial activity against Staphylococcus aureus ATCC 29213; type: functional; how it was run: as §1

| Compound | MIC |
| --- | --- |
| Cc1c(Cc2c(Cl)cccc2Cl)c(=O)ccn1Cc1ccc(-c2c[nH]c(CNC(=O)Nc3ncc(Br)s3)n2)cc1 | > 32 µg/mL |
| Cc1c(Cc2c(Cl)cccc2Cl)c(=O)ccn1C/C=C/c1ccc(-c2c[nH]c(CNC(=O)Nc3ncc(Br)s3)n2)cc1 | > 32 µg/mL |
| Cc1c(Cc2c(Cl)cccc2Cl)c(=O)ccn1CCc1ccc(-c2c[nH]c(CNC(=O)Nc3ncc(Sc4ccccn4)s3)n2)cc1 | > 32 µg/mL |
| Cc1c(Cc2c(Cl)cccc2Cl)c(=O)ccn1CCc1ccc(-c2c[nH]c(CNC(=O)Nc3ncc(S(C)(=O)=O)s3)n2)cc1 | > 32 µg/mL |
| Cc1c(Cc2c(Cl)cccc2Cl)c(=O)ccn1CCc1ccc(-c2c[nH]c(CNC(=O)Nc3ncc[nH]3)n2)cc1 | > 32 µg/mL |
| Cn1cc(CNC(=O)/C=C/c2cnc3c(c2)CCC(=O)N3)c2ccccc21 | 0.063 µg/mL (≈ 0.175 µM) |
| Cc1c(Cc2c(Cl)cccc2Cl)c(=O)ccn1CCCc1ccc(-c2c[nH]c(CNC(=O)Nc3ncc(Br)s3)n2)cc1 | > 32 µg/mL |
| Cc1c(Cc2c(Cl)cccc2Cl)c(=O)ccn1CCc1ccc(-c2c[nH]c(CNC(=O)Nc3ncc(Br)s3)n2)cc1 | > 32 µg/mL |
| CS(=O)(=O)c1ccc2nc(NC(=O)NCc3nc(-c4ccccc4)c[nH]3)sc2c1 | > 64 µg/mL |
| Oc1cc(Cl)ccc1Oc1ccc(Cl)cc1Cl [TRICLOSAN] | 0.063 µg/mL (≈ 0.218 µM) |
| Cc1c(Cc2c(Cl)cccc2Cl)c(=O)ccn1CCc1ccc(-c2c[nH]c(CNC(=O)Nc3nc4ccc(S(C)(=O)=O)cc4s3)n2)cc1 | > 32 µg/mL |

test system: K562; test: Cytotoxicity against human K562 cells; type: functional, cell-based

| Compound | IC50 |
| --- | --- |
| Cc1c(Cc2c(Cl)cccc2Cl)c(=O)ccn1Cc1ccc(-c2c[nH]c(CNC(=O)Nc3ncc(Br)s3)n2)cc1 | > 69 µM |
| Cc1c(Cc2c(Cl)cccc2Cl)c(=O)ccn1C/C=C/c1ccc(-c2c[nH]c(CNC(=O)Nc3ncc(Br)s3)n2)cc1 | > 69 µM |
| Cc1c(Cc2c(Cl)cccc2Cl)c(=O)ccn1CCc1ccc(-c2c[nH]c(CNC(=O)Nc3ncc(Sc4ccccn4)s3)n2)cc1 | > 69 µM |
| Cc1c(Cc2c(Cl)cccc2Cl)c(=O)ccn1CCc1ccc(-c2c[nH]c(CNC(=O)Nc3ncc(S(C)(=O)=O)s3)n2)cc1 | > 69 µM |
| Cc1c(Cc2c(Cl)cccc2Cl)c(=O)ccn1/C=C/c1ccc(-c2c[nH]c(CNC(=O)Nc3ncc(Br)s3)n2)cc1 | > 69 µM |
| Cc1c(Cc2c(Cl)cccc2Cl)c(=O)ccn1CCc1ccc(-c2c[nH]c(CNC(=O)Nc3ncc[nH]3)n2)cc1 | > 69 µM |
| Cc1c(Cc2c(Cl)cccc2Cl)c(=O)ccn1CCCc1ccc(-c2c[nH]c(CNC(=O)Nc3ncc(Br)s3)n2)cc1 | > 69 µM |
| Cc1c(Cc2c(Cl)cccc2Cl)c(=O)ccn1CCc1ccc(-c2c[nH]c(CNC(=O)Nc3ncc(Br)s3)n2)cc1 | > 69 µM |
| Cc1c(Cc2c(Cl)cccc2Cl)c(=O)ccn1CCc1ccc(-c2c[nH]c(CNC(=O)Nc3nc4ccc(S(C)(=O)=O)cc4s3)n2)cc1 | > 69 µM |
